The nature of data set [1]: Cytotoxicity against human PC3 cells after 48 hrs by MTT assay. In kind it is functional, cell-based, PC-3. In a few lines:
(§1)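 Tumor cells in log phase in RPMI 1640 + 10% FBS, seeded at 3×10^4 cells mL-1 and incubated 24 h (37 °C, 5% CO2). Test samples added at pre-set concentrations (6 wells each), doxorubicin as reference; 48 h exposure. MTT (2.5 mg·mL-1 in PBS) added for 4 h, formazan dissolved in DMSO, A570 read.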
Background: Tetrazolium assays rely on reduction of a dye to a coloured formazan, in cell work by metabolically active cells.

In data set [2] the test system is Bcap37. Briefly: Cytotoxicity against human Bcap37 cells after 48 hrs by MTT assay. The class given is functional, cell-based. In a few lines:
as §1

A short description of data set [3]: Cytotoxicity against human MGC803 cells after 48 hrs by MTT assay. In kind it is functional, cell-based, MGC-803. In a few lines:
as §1

The test system of data set [4] is HepG2. Briefly: Cytotoxicity against human HepG2 cells after 48 hrs by MTT assay. In kind it is functional, cell-based. The method in brief: as §1
Data set [5] in a line: Cytotoxicity against human GES-1 cells after 48 hrs by MTT assay. The class given is cell-based. Particulars: GES1, 48 h. The method in brief:
(§2)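 Human normal gastric mucosa GES-1 and liver L-02 cells; MTT assay; IC50 expressed in mM as mean of triplicate experiments.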

The nature of data set [6]: Cytotoxicity against human L02 cells after 48 hrs by MTT assay. In kind it is cell-based. The settings on record: L02, 48 h. The method in brief: as §2
Data set [7] concerns CCRF S-180. Briefly: Antitumor activity against mouse S180 cells xenografted in Kunming mouse assessed as tumor weight at 60 mg/kg/day, QD administered via oral gavage for 10 consecutive days (reference value: 1.98 +/- 0.22g). The class given is functional. The method in brief:
(§3)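 Kunming mice (20 ± 2 g) inoculated subcutaneously in right front armpit with seven-day-old ascites (0.2 ml, 2 × 10^6 cells). 24 h later randomized, 10 per group; oral gavage 60 mg/kg/day or normal saline (10 mL/kg) once daily for ten days. Sacrificed day 11; tumors and mice weighed. Inhibition rate = (Wcontrol − Wtreated)/Wcontrol × 100%.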

The test system of data set [8] is CCRF S-180. Briefly: Antitumor activity against mouse S180 cells xenografted in Kunming mouse assessed as inhibition of tumor growth at 60 mg/kg/day, QD administered via oral gavage for 10 consecutive days. In kind it is functional. Particulars: CCRF S-180, po, read-out: TGI. The method in brief: as §3
The test system of data set [9] is HepG2. Briefly: Antitumor activity against human HepG2 cells xenografted in Kunming mouse assessed as inhibition of tumor growth at 60 mg/kg/day, QD administered via oral gavage for 10 consecutive days. In kind it is functional. The settings on record: read-out: TGI. In a few lines: as §3
Data set [10] deals with Mus musculus. Briefly: Toxicity in mouse S180 cells xenografted Kunming mouse assessed as body weight at 60 mg/kg/day, QD administered via oral gavage for 10 consecutive days measured on day 11 (reference value: 23.84 +/- 2.11g). Particulars: in vivo. The class given is organism-based, CCRF S-180. In a few lines: as §3
For data set [11], the system named is Mus musculus. Briefly: Toxicity in human HepG2 cells xenografted Kunming mouse assessed as body weight at 60 mg/kg/day, QD administered via oral gavage for 10 consecutive days measured on day 11 (reference value: 25 +/- 1.65g). The class given is organism-based. Particulars: in vivo. In a few lines:
as §3

In data set [12] the test system is Mus musculus. Briefly: Toxicity in Kunming mouse xenografted with mouse EAC cells assessed as body weight at 60 mg/kg/day, QD administered via oral gavage for 10 consecutive days measured on day 11 (reference value: 19.52 +/- 1.17g). In kind it is organism-based, Ehrlich. Particulars: in vivo.
Data set [13] is described as follows: Antitumor activity against mouse EAC cells xenografted in Kunming mouse assessed as survival time at 60 mg/kg/day, QD administered via oral gavage for 10 consecutive days days (reference value: 16.6 +/- 2.02days). In kind it is functional, Ehrlich. The method in brief:
(§4)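 EAC cells were grown in RPMI-1640 with 10% heat-inactivated FBS and were kept as ascites by passaging 0.2 mL (2 × 10^6 cells) between mice. Kunming mice weighing 20 ± 2 g were used. Survival was followed by mortality. Mean survival time is the sum of each mouse's survival days divided by the number of mice. %ILS is the […].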

Data set [14] in a line: Antitumor activity against mouse EAC cells xenografted in Kunming mouse assessed as prolongation of survival time at 60 mg/kg/day, QD administered via oral gavage for 10 consecutive days days relative to untreated control. In kind it is functional. The settings on record: Ehrlich. In a few lines: as §4
Data set [15] concerns the target T1, Telomerase reverse transcriptase (Homo sapiens, UniProt O14746). Briefly: Inhibition of telomerase in human MGC-803 cells after 24 hrs by TRAP-PCR-ELISA assay. In kind it is cell-based. In a few lines: (§5)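 Cells lysed in RIPA on ice for 30 min; extract incubated with TRAP mix at 25 °C for 30 min, then 35 PCR cycles. Products hybridized to DIG probe, captured on streptavidin, detected with peroxidase anti-DIG at 490 nm; mean±SD.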

The subject of data set [16] is HepG2. Briefly: Antitumor activity against human HepG2 cells xenografted in Kunming mouse assessed as tumor weight at 60 mg/kg/day, QD administered via oral gavage for 10 consecutive days (reference value: 1.93 +/- 0.20g). On the technique in general: In xenograft studies the graft and the host belong to different species.
Data set [17] concerns the target T1, Telomerase reverse transcriptase. Briefly: Inhibition of telomerase in human MGC-803 cells upto 60 uM after 24 hrs by TRAP-PCR-ELISA assay. In kind it is cell-based. In a few lines: as §5
For orientation: In an ELISA, binding on a coated surface is turned into a signal by an enzyme label.

In data set [18] the test system is Rattus norvegicus. Briefly: Antitumor activity against DEN induced Sprague-Dawley rat hepatic tumor assessed as improvement of pathological changes at 50 mg/kg, po qd for 10 consecutive weeks by HE-staining based microscopic analysis. The class given is functional, organism-based. In a few lines:
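Male SD rats (120~160 g) gavaged with DEN 8 mg/kg once daily, 6 days/week; DEN continued to week 16. From week 10, compound given orally at 50 mg·kg-1 once daily for 10 consecutive weeks; n = 12 per group. Similar parts of left liver lobe fixed in 4% polyformaldehyde, paraffin-embedded, sectioned, HE stained; histopathology viewed at ×200.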

Where [19] appears, read: Homo sapiens, PC-3, 48 h, read-out: IC50.
Where [20] appears, read: Homo sapiens, Bcap37, 48 h, read-out: IC50.
[21] abbreviates: Homo sapiens, MGC-803, 48 h, read-out: IC50.
Setting [22] is: Homo sapiens, HepG2, 48 h, read-out: IC50.

Activity calls are given as the source filed them. The rule behind the calls is not given here.

T1 sequence (O14746 whole entry): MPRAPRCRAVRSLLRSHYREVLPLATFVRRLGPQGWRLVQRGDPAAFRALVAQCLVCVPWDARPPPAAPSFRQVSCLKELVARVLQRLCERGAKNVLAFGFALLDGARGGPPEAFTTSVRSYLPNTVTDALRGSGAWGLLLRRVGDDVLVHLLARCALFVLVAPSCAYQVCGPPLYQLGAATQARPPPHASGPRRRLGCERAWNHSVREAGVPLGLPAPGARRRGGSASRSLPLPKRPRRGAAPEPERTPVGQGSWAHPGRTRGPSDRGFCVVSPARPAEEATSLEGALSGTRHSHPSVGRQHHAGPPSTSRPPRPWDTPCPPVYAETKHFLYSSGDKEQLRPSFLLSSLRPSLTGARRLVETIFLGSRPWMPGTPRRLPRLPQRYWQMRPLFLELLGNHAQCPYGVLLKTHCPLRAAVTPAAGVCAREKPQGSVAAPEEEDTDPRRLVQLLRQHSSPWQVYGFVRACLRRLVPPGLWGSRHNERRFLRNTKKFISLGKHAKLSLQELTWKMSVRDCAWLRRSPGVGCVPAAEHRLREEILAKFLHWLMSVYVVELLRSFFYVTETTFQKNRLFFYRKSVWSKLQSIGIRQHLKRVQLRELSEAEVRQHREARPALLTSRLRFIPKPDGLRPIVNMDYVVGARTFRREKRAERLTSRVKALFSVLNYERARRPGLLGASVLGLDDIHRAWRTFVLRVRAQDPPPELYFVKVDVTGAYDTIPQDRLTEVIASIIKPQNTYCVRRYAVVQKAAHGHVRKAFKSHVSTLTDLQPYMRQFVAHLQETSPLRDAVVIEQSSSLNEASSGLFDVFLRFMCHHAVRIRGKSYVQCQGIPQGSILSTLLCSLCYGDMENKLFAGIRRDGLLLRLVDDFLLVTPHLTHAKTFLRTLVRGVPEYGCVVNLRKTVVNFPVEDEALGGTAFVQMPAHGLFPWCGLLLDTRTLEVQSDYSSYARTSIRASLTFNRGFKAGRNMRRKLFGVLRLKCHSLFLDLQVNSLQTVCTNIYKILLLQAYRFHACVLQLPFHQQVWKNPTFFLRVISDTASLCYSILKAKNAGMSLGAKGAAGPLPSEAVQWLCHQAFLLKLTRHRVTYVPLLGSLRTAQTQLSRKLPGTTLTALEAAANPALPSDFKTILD

What is called IC50 is the concentration that gives 50% inhibition. Consider `CC1=NN(C(=O)CN2CCCCC2)C(c2ccccc2O)C1` (centres undefined), for which the IC50 in data set [1] (setting [19]) came out at 5.89 µM; in data set [2] (setting [20]), 33.1 µM; in data set [3] (setting [21]), 4.31 µM; in data set [4] (setting [22]), 3.02 µM; in data set [5], 1290 µM; in data set [6] it was 1800 µM. The same compound registered a 50% inhibitory concentration (IC50) in data set [15] of 4.63 µM. In addition, the Activity is given as 1.1 g in [7]; 24.89 g in [10]; 26 g in data set [11]; 19.3 g in [12]; 1.17 g in data set [16]. The inhibition in vivo at 60 mg/kg/day was 44.4% in data set [8] and 39.4% in data set [9]. The Survival in [13] was 23.41 days. In addition, in data set [14], the survival at 60 mg/kg/day came to 41%.

Take `CCN(CC)CC(=O)N1N=C(C)CC1c1ccccc1OC(C)=O` (centres undefined): the IC50 in data set [1] (setting [19]) came out at 51.2 µM; in [2] (setting [20]) it was 44.2 µM; in data set [3] (setting [21]), 29.5 µM; in data set [4] (setting [22]) it was 33.2 µM. Besides, in data set [17], the inhibition entry was “inactive”.

With `CCCCN(CCCC)CC(=O)N1N=C(c2cc3ccccc3oc2=O)CC1c1ccccc1` (centres undefined), the concentration for half-maximal inhibition (IC50) in data set [1] (setting [19]) came to 4.87 µM; in data set [2] (setting [20]), 3.37 µM; in [3] (setting [21]), 2.96 µM; in data set [4] (setting [22]) it was 2.45 µM; in data set [5] it was 1640 µM; in [6] it was 1620 µM. For the same compound, the IC50 in [15] stood at 0.98 µM. In addition, the Activity in data set [7] was found to be 1.01 g; in data set [10] it was 24.64 g; in [11], 27.11 g; in data set [12], 19.6 g; in data set [16], 1.04 g. For the same compound, the inhibition in vivo at 60 mg/kg/day in data set [8] is 48.9%; in data set [9] it was 46.1%. For the same compound, in data set [13], the Survival was found to be 23.89 days. Further, the survival at 60 mg/kg/day in [14] was 43.9%. For the same compound, in data set [18], the result was Active.

For the compound `O=C(CCl)N1N=C(c2cc3ccccc3oc2=O)CC1c1ccccc1` (centres undefined), the IC50 in data set [1] (setting [19]) amounted to 2.98 µM; in data set [2] (setting [20]), 26.7 µM; in data set [3] (setting [21]), 2.02 µM; in data set [4] (setting [22]) it was 2.98 µM; in data set [5], 2110 µM; in [6], 1280 µM. Also, the IC50 in data set [15] came to 2.27 µM.

For `CC(=O)Oc1ccccc1C1CC(C)=NN1C(=O)CN1CCC(O)CC1` (centres undefined), the IC50 in [1] (setting [19]) worked out at 25.6 µM; in data set [2] (setting [20]) it was 9.8 µM; in data set [3] (setting [21]), 3.51 µM; in data set [4] (setting [22]), 12.3 µM; in data set [5], 2510 µM; in data set [6] it was 2230 µM. In addition, the IC50 in data set [15] amounted to 5.69 µM.

Turning to `CC(=O)Oc1ccccc1C1CC(C)=NN1C(=O)CCl` (centres undefined), the IC50 in data set [1] (setting [19]) was determined as 3.58 µM; in data set [2] (setting [20]), 6.81 µM; in [3] (setting [21]), 3.01 µM; in data set [4] (setting [22]), 2.52 µM; in [5], 1840 µM; in [6], 2530 µM. Also, the IC50 in data set [15] came to 1.27 µM.

Take `O=C(CN1CCC(O)CC1)N1N=C(c2cc3ccccc3oc2=O)CC1c1ccccc1` (centres undefined): the IC50 result in data set [1] (pc-3), in data set [2] (bcap37), in [3] (mgc-803) and in [4] (hepg2) was “Not Active” throughout. Also, the inhibition result in [17] was “inactive”.

For `CC1=NN(S(=O)(=O)c2ccc(C)cc2)C(c2cc(Br)cc(Br)c2O)C1` (centres undefined), the IC50 is 51.2 µM in data set [1] (setting [19]), “Not Active” in data set [2] (bcap37), “Not Active” in [3] (mgc-803) and “Not Active” in data set [4] (hepg2). Besides, the inhibition result in data set [17] was “inactive”.

`COc1ccc(NCC(=O)N2N=C(C)CC2c2ccccc2O)cc1` (centres undefined): the IC50 in data set [1] (setting [19]) is 51.6 µM; in data set [2] (setting [20]) it was 45.5 µM; in data set [3] (setting [21]) it was 9.87 µM; in [4] (setting [22]), 39.1 µM; in data set [15], 22.3 µM.

Consider `O=C(CN1CCSCC1)N1N=C(c2cc3ccccc3oc2=O)CC1c1ccccc1` (centres undefined), for which the IC50 in data set [1] (setting [19]) is 4 µM; in data set [2] (setting [20]) it was 8.2 µM; in data set [3] (setting [21]) it was 10.3 µM; in [4] (setting [22]), 8.96 µM; in [15], 3.3 µM.

Regarding `CNCC(=O)N1N=C(c2cc3ccccc3oc2=O)CC1c1ccccc1` (centres undefined), the IC50 was 2.3 µM in data set [1] (setting [19]); 4.22 µM in data set [2] (setting [20]); 12.8 µM in data set [3] (setting [21]); 24 µM in data set [4] (setting [22]); 3.15 µM in data set [15].

(Values after ChEMBL document CHEMBL3785019, “Dihydropyrazole derivatives as telomerase inhibitors: Structure-based design, synthesis, SAR and anticancer evaluation in vitro and in vivo” (Eur J Med Chem, 2016).)
